pKd: −log10 of the molar value. Where “and” joins values, the source holds several entries; their conditions need not be identical. Equal values may be shown once. Read-outs that look alike come from different tables or passages of the source. Blank lines part the entries; values can stand above or below the compound they belong to.
Assays:
[1] = system: NIH 3T3 cells; experiment: Confocal immunofluorescence of FLAG-PPIP5K1 translocation to the plasma membrane; format: cell-based
How it was run: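 NIH 3T3 cells on glass-bottom dishes were transfected 24 h after seeding with full-length FLAG-tagged human PPIP5K1 (Lipofectamine 2000). The next day they were serum-starved 3 h, then given PDGF. Cells were fixed in 3 % paraformaldehyde/4 % sucrose (15 min, 23 °C), permeabilized with 0.2 % Triton X-100, and blocked. Staining used anti-FLAG (2 h, 37 °C), Alexa 488 secondary and DAPI. Confocal ×63 line intensity profiles gave plasma membrane/cytoplasm pixel intensity ratios.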

[2] = target: T1, PBD1 (PPIP5K1) (Homo sapiens, UniProt Q6PFW1); experiment: SPR equilibrium binding to immobilized lipid vesicles, PBD1; details: for binding to PBD1: SPR, in words
T1 sequence (Q6PFW1 382-917): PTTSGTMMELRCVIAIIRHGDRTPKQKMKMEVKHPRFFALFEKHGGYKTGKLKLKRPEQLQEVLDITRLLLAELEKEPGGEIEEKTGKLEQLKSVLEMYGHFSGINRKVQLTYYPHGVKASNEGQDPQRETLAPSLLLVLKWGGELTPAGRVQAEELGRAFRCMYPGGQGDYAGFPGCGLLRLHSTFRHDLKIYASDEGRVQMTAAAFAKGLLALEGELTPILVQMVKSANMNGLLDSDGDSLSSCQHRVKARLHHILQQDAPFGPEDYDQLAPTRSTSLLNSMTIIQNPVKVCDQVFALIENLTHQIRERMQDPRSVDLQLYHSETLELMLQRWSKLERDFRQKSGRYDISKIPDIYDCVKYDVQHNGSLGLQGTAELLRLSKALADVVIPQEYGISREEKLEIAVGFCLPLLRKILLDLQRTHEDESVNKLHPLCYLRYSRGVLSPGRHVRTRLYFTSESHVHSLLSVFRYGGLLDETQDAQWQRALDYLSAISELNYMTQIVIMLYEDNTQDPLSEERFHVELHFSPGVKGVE
How it was run: (§1)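 Large unilamellar vesicles (PtdCho/PtdE/test phosphoinositide 77:20:3) were captured on an L1 chip to 5000 RU. Signals were corrected against phosphoinositide-free vesicles. Kd came from nonlinear fitting of Req = Rmax/(1+Kd/C). Concentrations were: GRP-1 PH domain 2.5–125 nM; PBD1 on PtdIns(3,4,5)P₃ 5–150 nM; bisphosphate vesicles 75–1900 nM.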

[3] = target: T2, phosphatase-like domain of PPIP5K1 (PBD1) (Homo sapiens, UniProt Q6PFW1); experiment: Phosphatase assay with phosphatase-like domain of PPIP5K1; format: biochemical; details: for hydrolysis of inositol phosphate: up to 15 h at 37 °C, trace 3H-labelled material (InsP6 also 1 μM)
T2 sequence (Q6PFW1 382-917): T1 sequence (Q6PFW1 382-917)
How it was run: (§2)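 Enzyme and 50 mM p-nitrophenyl phosphate were incubated at 37 °C in EDTA-free phosphatase buffer: 5 mM Hepes pH 7.2, 100 mM KCl, 2 mM MgCl₂, 0.5 mg/ml BSA. Reactions were stopped with 1 M NaOH, and p-nitrophenol accumulation was read as absorbance. Phosphatase-like domains were His-tagged constructs made in E. coli with pGro7 chaperones, purified by Ni-NTA then SP cation exchange. hMIPP was recombinant.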

[4] = target: T3, phosphatase-like domain of PPIP5K2 (PBD2) (Homo sapiens, UniProt O43314); experiment: Phosphatase assay with phosphatase-like domain of PPIP5K2; format: biochemical; details: for hydrolysis of inositol phosphate: results not shown
T3 sequence (O43314 371-901 isoform O43314-2): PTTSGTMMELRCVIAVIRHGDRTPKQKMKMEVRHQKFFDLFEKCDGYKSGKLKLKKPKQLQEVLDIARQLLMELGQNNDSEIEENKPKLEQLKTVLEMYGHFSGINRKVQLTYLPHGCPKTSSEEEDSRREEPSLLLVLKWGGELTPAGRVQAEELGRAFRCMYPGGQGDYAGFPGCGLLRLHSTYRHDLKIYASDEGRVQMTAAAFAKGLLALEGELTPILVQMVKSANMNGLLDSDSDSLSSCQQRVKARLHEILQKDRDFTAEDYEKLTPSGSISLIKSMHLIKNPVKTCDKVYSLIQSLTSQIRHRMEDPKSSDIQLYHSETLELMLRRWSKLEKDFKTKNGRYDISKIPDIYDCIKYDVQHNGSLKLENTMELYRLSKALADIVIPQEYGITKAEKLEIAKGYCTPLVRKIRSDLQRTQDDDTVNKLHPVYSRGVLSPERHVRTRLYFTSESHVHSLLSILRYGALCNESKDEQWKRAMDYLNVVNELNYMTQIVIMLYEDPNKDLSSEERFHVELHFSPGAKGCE
How it was run: as §2

[5] = system: full-length recombinant human PPIP5K1; details: in vitro; cited from earlier work
[6] = target: T4, PBD2 (PPIP5K2) (Homo sapiens, UniProt O43314); experiment: SPR equilibrium binding to immobilized lipid vesicles, PBD2; details: for binding to PBD2: SPR, in words
T4 sequence (O43314 371-901 isoform O43314-2): T3 sequence (O43314 371-901 isoform O43314-2)
How it was run: as §1

[7] = target: T5, PBD2 (Homo sapiens, UniProt O43314); experiment: PEG precipitation [3H]InsP6 binding assay
T5 sequence (O43314 371-901 isoform O43314-2): T3 sequence (O43314 371-901 isoform O43314-2)
How it was run: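 PBD2 (32 μg) was incubated 20 min at 4 °C in 25 mM Hepes pH 7.2 containing 5 mg/ml γ-globulin, 100 mM KCl, 1 mM EDTA and 1 mM DTT. Each tube held ~15000 d.p.m. [³H]InsP₆ plus increasing unlabelled InsP₆ or C₈-PtdIns(3,4,5)P₃. Ice-cold 30 % PEG was added, samples were held 10 min at 0–4 °C and centrifuged at 10 000 g. Washed pellets were counted, and Kd and Bmax came from the saturation binding plot.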

[8] = target: T6, PPIP5K1 kinase domain (Homo sapiens, UniProt Q6PFW1); experiment: Kinase assay with PPIP5K1 kinase domain; format: biochemical; details: ratio of kcat/Km, this study
T6 sequence (Q6PFW1 1-387 limits assumed): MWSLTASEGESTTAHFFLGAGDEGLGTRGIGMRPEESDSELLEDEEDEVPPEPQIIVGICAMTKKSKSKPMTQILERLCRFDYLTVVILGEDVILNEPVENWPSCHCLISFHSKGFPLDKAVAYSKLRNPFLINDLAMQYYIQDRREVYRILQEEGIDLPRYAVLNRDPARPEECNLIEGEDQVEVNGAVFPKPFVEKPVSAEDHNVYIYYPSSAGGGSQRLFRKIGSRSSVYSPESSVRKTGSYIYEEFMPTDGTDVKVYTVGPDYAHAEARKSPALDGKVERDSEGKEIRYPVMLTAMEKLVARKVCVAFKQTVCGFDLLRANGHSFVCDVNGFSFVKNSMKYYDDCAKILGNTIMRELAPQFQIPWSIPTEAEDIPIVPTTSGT

[9] = target: T6, PPIP5K1 kinase domain; details: cited from earlier work
[10] = target: T7, hMIPP (Homo sapiens, UniProt Q9UNW1); experiment: Hydrolysis of p-nitrophenyl phosphate by hMIPP; format: biochemical; details: 50 mM p-nitrophenyl phosphate, 90 ug hMIPP
T7 sequence (Q9UNW1 31-487): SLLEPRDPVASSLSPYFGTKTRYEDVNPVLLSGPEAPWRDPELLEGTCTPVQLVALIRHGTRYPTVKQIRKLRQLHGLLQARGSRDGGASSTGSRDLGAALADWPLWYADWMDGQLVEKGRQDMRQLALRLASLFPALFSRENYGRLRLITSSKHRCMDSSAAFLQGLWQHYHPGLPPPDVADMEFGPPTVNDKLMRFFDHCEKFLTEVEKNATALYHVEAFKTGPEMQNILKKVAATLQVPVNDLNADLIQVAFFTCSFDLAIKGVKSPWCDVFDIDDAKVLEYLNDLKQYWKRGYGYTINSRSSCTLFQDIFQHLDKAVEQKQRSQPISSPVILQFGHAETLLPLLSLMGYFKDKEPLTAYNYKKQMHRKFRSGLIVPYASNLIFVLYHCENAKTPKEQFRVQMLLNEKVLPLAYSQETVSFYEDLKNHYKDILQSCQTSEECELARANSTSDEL
How it was run: as §2

[11] = target: T8, GRP-1 PH domain (Mus musculus, UniProt O08967); details: read-out: Kd, values published by others; same technique; cited from earlier work
T8 sequence (O08967 264-380 limits assumed): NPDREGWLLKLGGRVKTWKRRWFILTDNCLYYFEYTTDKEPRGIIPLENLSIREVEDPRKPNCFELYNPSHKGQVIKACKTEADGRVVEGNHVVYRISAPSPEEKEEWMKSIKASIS

[12] = target: T8, GRP-1 PH domain; experiment: SPR equilibrium binding to immobilized lipid vesicles, GRP-1 PH domain
How it was run: as §1

[13] = Stability of InsP8 through acid-quench, neutralization and HPLC; format: physicochemical; details: HPLC-purified [3H]InsP8

affinity relative to PtdIns(3,4,5)P3 (fold lower) ([2]; PBD1): approx. 6 fold | binding to PBD1 [2]: significantly weaker ligands
Compound: PtdIns(3,4)P2

binding to PBD2 [6]: did not bind | binding to PBD1 [2]: did not bind
Compound: Ptd5P

binding to PBD2 [6]: did not bind | binding to PBD1 [2]: no significant binding
Compound: PtdIns(3,5)P2

binding to PBD2 [6]: did not bind | binding to PBD1 [2]: did not bind
Compound: Ptd3P

hydrolysis of inositol phosphate [4]: Identical results
Compound: O=P(O)(O)OC1C(OP(=O)(O)O)C(OP(=O)(O)OP(=O)(O)O)C(OP(=O)(O)O)C(OP(=O)(O)OP(=O)(O)O)C1OP(=O)(O)O (centres unmarked) [[PP]2-InsP4, 1/3,5-[PP]2-InsP4]
hydrolysis of inositol phosphate [3]: none of these polyphosphates were hydrolysed | dephosphorylation by full-length PPIP5K1 [5]: does not de-phosphorylate

Bmax ([7]; InsP6 binding to PBD2): 0.6 mol/mol of protein | pKd ([7]; saturation binding plot, 4 °C): 6.22 and 6.24 | hydrolysis of inositol phosphate [4]: Identical results
Compound: O=P(O)(O)O[C@H]1[C@H](OP(=O)(O)O)[C@@H](OP(=O)(O)O)[C@H](OP(=O)(O)O)[C@@H](OP(=O)(O)O)[C@H]1OP(=O)(O)O [InsP6]
hydrolysis of inositol phosphate [3]: none of these polyphosphates were hydrolysed | dephosphorylation by full-length PPIP5K1 [5]: does not de-phosphorylate

hydrolysis of the lipid (phosphate release) ([3]; PBD1 35 μg/ml, 24 h at 37 °C, 1 mM lipid): unable to detect any hydrolysis | potency relative to InsP6 at displacing [3H]InsP6 ([7]; PEG-precipitation assay): 2- to 3 fold
Compound: CCCCCCCC(=O)OC[C@H](COP(=O)(O)OC1[C@H](O)[C@H](OP(=O)(O)O)C(OP(=O)(O)O)[C@H](OP(=O)(O)O)[C@H]1O)OC(=O)CCCCCCC (some centres unmarked) [C8 soluble analogue of PtdIns(3,4,5)P3, C8-PtdIns(3,4,5)P3, reference compound]

dephosphorylation after acid-quench, neutralization and HPLC [13]: did not detect any dephosphorylation | recovery after acid-quench, neutralization and HPLC [13]: > 85% | hydrolysis of inositol phosphate [4]: Identical results
Compound: InsP8
hydrolysis of inositol phosphate [3]: none of these polyphosphates were hydrolysed

binding to PBD2 [6]: did not bind | binding to PBD1 [2]: did not bind
Compound: Ptd4P

Further lines, the compound ahead of its results:

Compound: O=c1cc(N2CCOCC2)oc2c(-c3ccccc3)cccc12 [LY294002, reference compound]
PDGF-induced translocation of PPIP5K1 ([1]; 15 min pre-treatment with 100 μM LY294002 before 50 ng/ml PDGF for 5 min): largely prevented

Compound: O=P(O)(O)OC1[C@@H](OP(=O)(O)O)[C@@H](OP(=O)(O)O)C(OP(=O)(O)OP(=O)(O)O)[C@H](OP(=O)(O)O)[C@H]1OP(=O)(O)O (some centres unmarked) [1/3-PP-InsP5]
hydrolysis of inositol phosphate [3]: none of these polyphosphates were hydrolysed | hydrolysis of inositol phosphate [4]: Identical results

Compound: O=P(O)(O)OC1[C@@H](OP(=O)(O)O)[C@H](OP(=O)(O)O)C(O)[C@H](OP(=O)(O)O)[C@H]1OP(=O)(O)O (some centres unmarked) [Ins(1,3,4,5,6)P5]
dephosphorylation by full-length PPIP5K1 [5]: does not de-phosphorylate

Compound: PDGF
proportion of PPIP5K1 at the plasma membrane ([1]; 50 ng/ml PDGF, 5 min): significant increase

Compound: O=P(O)(O)OC1[C@@H](OP(=O)(O)O)[C@H](OP(=O)(O)O)C(OP(=O)(O)OP(=O)(O)O)[C@H](OP(=O)(O)O)[C@H]1OP(=O)(O)O (some centres unmarked) [5-PP-InsP5]
catalytic preference for 5-PP-InsP5 over InsP6 [8]: 80 fold | hydrolysis of inositol phosphate [3]: none of these polyphosphates were hydrolysed | dephosphorylation by full-length PPIP5K1 [5]: does not de-phosphorylate | hydrolysis of inositol phosphate [4]: Identical results | catalytic specificity for 5-PP-InsP5 relative to InsP6 [9]: 2.5 fold

Compound: O=[N+]([O-])c1ccc(OP(=O)(O)O)cc1 [p-nitrophenyl phosphate, reference compound]
rate of p-nitrophenyl phosphate hydrolysis [10]: approx. 10 nM/mg of protein per min | hydrolysis of p-nitrophenyl phosphate ([3]; 50 mM p-nitrophenyl phosphate, 90 μg PBD1): no activity | hydrolysis of p-nitrophenyl phosphate ([4]; 50 mM p-nitrophenyl phosphate, 90 μg PBD2): no activity

Compound: CCCCC/C=C\C/C=C\C/C=C\C/C=C\CCCC(=O)O[C@H](COC(=O)CCCCCCCCCCCCCCCCC)COP(=O)(O)O[C@H]1[C@H](O)[C@@H](OP(=O)(O)O)[C@H](OP(=O)(O)O)[C@@H](OP(=O)(O)O)[C@H]1O [PtdIns(3,4,5)P3]
pKd [6]: 6.15 | pKd [11]: 6.77 to 7.55 | pKd [12]: 7.23 | pKd [2]: 7.02

Reference: paper PMC3962999 (The Biochemical journal, 2011)
